# ChEMBL document CHEMBL4257447, “Discovery of human lactate dehydrogenase A (LDHA) inhibitors as anticancer agents to inhibit the proliferation of MG-63 osteosarcoma cells” (Medchemcomm, 2017)
# Active and inactive are the calls of the source. No cut-off for these calls is given here.
# What was measured:
# [1] = test system: MG-63; assay: Growth inhibition of human MG63 cells at 10 uM after 72 hrs by MTT assay relative to control; format: functional; details: for inhibition of growth at 10 µM: MG-63, 72 h, read-out: GI
# Outline: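 MG-63 cells (2500/well) were plated overnight. 10 μL of 100 μM working solution in PBS, diluted from 40 mM stock, was added for 72 h. MTT was added for 4 h, the solvent replaced with DMSO, and OD570 read as percent growth inhibition.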
# [2] = biological target: L-lactate dehydrogenase A chain (Bos taurus, UniProt P19858); assay: Inhibition of bovine heart LDHA
# [3] = biological target: T1, L-lactate dehydrogenase A chain (Homo sapiens, UniProt P00338); assay: Inhibition of human LDHA at 2 uM using pyruvate as substrate by monitoring the disappearance of NADH relative to control
# [4] = biological target: T1, L-lactate dehydrogenase A chain; assay: Binding affinity to LDHA (unknown origin) by ITC analysis
# Outline: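 LDHA diluted to 10 μM in 50 mM Hepes pH 7.2, 100 mM NaCl, 2 mM DTT, 1% DMSO (250 μL in cell); ligand at 100 μM in the same buffer titrated in 2.5 μL injections at 25 °C. One-site model fit gives the binding parameters.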
# [5] = test system: MG-63; assay: Growth inhibition of human MG63 cells after 72 hrs by MTT assay; format: functional, cell-based; details: MG-63, 72 h
# Outline: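 MG-63 cells (2500/well), grown in DMEM with 10% FBS at 37 °C and 5% CO2, plated overnight. They were then exposed for 72 h to eight concentrations (400 to 3.1 μM as listed), diluted in PBS from 40 mM stocks. MTT was added for 4 h and the formazan dissolved in DMSO, with OD read at 570 nm. EC50 is the mean of three independent experiments; cisplatin was the positive control.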
# [6] = test system: MG-63; assay: Induction of apoptosis in human MG63 cells assessed as viable cells at 2 uM after 24 hrs by annexin V-FITC/propidium iodide staining-based flow cytometric analysis (reference value: 95.2%); format: functional; details: MG-63, 24 h, read-out: Activity
# [7] = test system: MG-63; assay: Induction of apoptosis in human MG63 cells assessed as early apoptotic cells at 2 uM after 24 hrs by annexin V-FITC/propidium iodide staining-based flow cytometric analysis (reference value: 0.8%); format: functional
# [8] = test system: MG-63; assay: Induction of apoptosis in human MG63 cells assessed as late apoptotic cells at 2 uM after 24 hrs by annexin V-FITC/propidium iodide staining-based flow cytometric analysis (reference value: 3.2%); format: functional
# [9] = test system: MG-63; assay: Induction of apoptosis in human MG63 cells assessed as necrotic cells at 2 uM after 24 hrs by annexin V-FITC/propidium iodide staining-based flow cytometric analysis (reference value: 0.8%); format: functional
# [10] = test system: MG-63; assay: Induction of apoptosis in human MG63 cells assessed as viable cells at 5 uM after 24 hrs by annexin V-FITC/propidium iodide staining-based flow cytometric analysis (reference value: 95.2%); format: functional; details: MG-63, 24 h, read-out: Activity
# [11] = test system: MG-63; assay: Induction of apoptosis in human MG63 cells assessed as early apoptotic cells at 5 uM after 24 hrs by annexin V-FITC/propidium iodide staining-based flow cytometric analysis (reference value: 0.8%); format: functional
# [12] = test system: MG-63; assay: Induction of apoptosis in human MG63 cells assessed as late apoptotic cells at 5 uM after 24 hrs by annexin V-FITC/propidium iodide staining-based flow cytometric analysis (reference value: 3.2%); format: functional
# [13] = test system: MG-63; assay: Induction of apoptosis in human MG63 cells assessed as necrotic cells at 5 uM after 24 hrs by annexin V-FITC/propidium iodide staining-based flow cytometric analysis (reference value: 0.8%); format: functional
# [14] = test system: MG-63; assay: Induction of apoptosis in human MG63 cells assessed as viable cells at 10 uM after 24 hrs by annexin V-FITC/propidium iodide staining-based flow cytometric analysis (reference value: 95.2%); format: functional; details: MG-63, 24 h, read-out: Activity
# [15] = test system: MG-63; assay: Induction of apoptosis in human MG63 cells assessed as early apoptotic cells at 10 uM after 24 hrs by annexin V-FITC/propidium iodide staining-based flow cytometric analysis (reference value: 0.8%); format: functional
# [16] = test system: MG-63; assay: Induction of apoptosis in human MG63 cells assessed as late apoptotic cells at 10 uM after 24 hrs by annexin V-FITC/propidium iodide staining-based flow cytometric analysis (reference value: 3.2%); format: functional
# [17] = test system: MG-63; assay: Induction of apoptosis in human MG63 cells assessed as necrotic cells at 10 uM after 24 hrs by annexin V-FITC/propidium iodide staining-based flow cytometric analysis (reference value: 0.8%); format: functional
# [18] = test system: MG-63; assay: Induction of apoptosis in human MG63 cells after 24 hrs by annexin V-FITC/propidium iodide staining-based flow cytometric analysis; format: functional, cell-based
# [19] = biological target: T1, L-lactate dehydrogenase A chain; assay: Inhibition of LDHA in human MG63 cells assessed as decrease in lactate levels after 4 hrs; format: cell-based
# Outline: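 MG-63 cells (3×10^5/well, 6-well) were plated overnight and treated for 4 h at 2, 5, 8, 10 and 12 μM, with 10 μM for the reference. Medium was centrifuged for 5 min and 1 mL assayed for lactate on a Nova Bioprofile Flex analyzer. IC50 was derived from the dose-response.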
# [20] = biological target: T1, L-lactate dehydrogenase A chain; assay: Inhibition of LDHA in human MG63 cells assessed as increase in oxygen consumption rate at 2 to 10 uM after 6 hrs by XF24 extracellular flux analyzer based assay; format: cell-based
# Outline: (§1)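 MG-63 cells (30 000/well) were pretreated for 6 h with a range of concentrations. OCR and ECAR were then measured on the XF24 extracellular flux analyzer.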
# [21] = biological target: T1, L-lactate dehydrogenase A chain; assay: Inhibition of LDHA in human MG63 cells assessed as decrease in extracellular acidification rate at 2 to 10 uM after 6 hrs by XF24 extracellular flux analyzer based assay; format: cell-based; outline: as §1
# [22] = biological target: T1, L-lactate dehydrogenase A chain; assay: Inhibition of human LDHA using pyruvate as substrate by monitoring the disappearance of NADH relative to control
smiles,measurement,setting,value
Cc1cc(=O)c(O)c([C@H](CC(=O)N2CCc3c([nH]c4ccccc34)C2)c2ccnc3ccccc23)o1,inhibition of growth at 10 µM,[1],48.7%
NC(=O)C(=O)O [OXAMATE],Ki,[2],136000 nM
COc1c(C)c2c(c(O)c1C/C=C(\C)CCC(=O)NCc1ccc(Cl)cc1)C(=O)OC2,growth inhibition (GI),[1],inactive
CCOC(=O)C[C@H](c1cc(OC)c2c(c1)OCCO2)c1oc(CO)cc(=O)c1O,inhibition of growth at 10 µM,[1],67.8%
same,inhibition,[3],71%
COCc1cc(=O)c(O)c([C@@H](CC(N)=O)c2cc3ccccc3n(CC(C)C)c2=O)o1,Kd,[4],950 nM
same,inhibition of growth at 10 µM,[1],88.7%
same,EC50,[5],3350 nM
same,viability at 2 µM,[6],94%
same,Activity,[7],1%
same,Activity,[8],4.4%
same,Activity,[9],0.6%
same,viability at 5 µM,[10],89.3%
same,Activity,[11],4.2%
same,Activity,[12],5.8%
same,Activity,[13],0.7%
same,viability at 10 µM,[14],82.9%
same,Activity,[15],3%
same,Activity,[16],12.9%
same,Activity,[17],1.2%
same,Activity,[18],Dose-dependent effect
same,IC50,[19],7190 nM
same,inhibition,[19],Dose-dependent effect
same,inhibition,[20],Dose-dependent effect
same,inhibition,[21],Active
same,IC50,[22],330 nM
same,inhibition,[3],94%
O=C1CC(c2c(Cl)cccc2Cl)CC(O)=C1Sc1ccccc1Cl (stereo not given),growth inhibition (GI),[1],inactive
same,IC50,[22],2370 nM
COC(=O)C[C@H](c1cccc(O)c1)c1oc(CSc2ccccc2OC)cc(=O)c1O,inhibition of growth at 10 µM,[1],68.9%
